Experimental data as given in ChEMBL document CHEMBL1152689, “Synthesis, tautomerism, and antimicrobial, anti-HCV, anti-SSPE, antioxidant, and antitumor activities of arylazobenzosuberones” (Bioorg Med Chem, 2009).
≈ marks a conversion by molar mass, not a printed value. Calls of active or inactive are those of the source. The calls are words filed in the database; no cut-off is given here.

Legend:
[1] = tested on: Bacillus subtilis; experiment: Antimicrobial activity against Bacillus subtilis by agar diffusion method; assay type: functional
Method in brief: (§1)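 Agar diffusion on plates against bacteria and fungi. MIC taken as the lowest concentration giving no visible growth on the plate.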

[2] = tested on: Hepatitis C virus; experiment: Antiviral activity against HCV by cell based replicon assay; assay type: functional, Hepacivirus hominis
Method in brief: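 HCV replicon cells plated at 1×10^4 per well. Next day incubated at 37 °C with serially diluted compound in DMEM with 2% FBS and 0.5% DMSO. HCV RNA copy number measured by quantitative RT-PCR on total cellular RNA. Each point is the average of five replicates. Cytotoxicity measured by MTS in parallel.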

[3] = tested on: Staphylococcus aureus; experiment: Antimicrobial activity against Staphylococcus aureus at 2.5 ug/mL by agar diffusion method; assay type: functional; settings: read-out: IZ
[4] = tested on: Syncephalastrum racemosum; experiment: Antimicrobial activity against Syncephalastrum racemosum at 1.25 ug/mL by agar diffusion method; assay type: functional; settings: read-out: IZ
[5] = tested on: Syncephalastrum racemosum; experiment: Antimicrobial activity against Syncephalastrum racemosum by agar diffusion method; assay type: functional; method in brief: as §1
[6] = tested on: Pseudomonas aeruginosa; experiment: Antimicrobial activity against Pseudomonas aeruginosa at 1.25 ug/mL by agar diffusion method; assay type: functional; settings: read-out: IZ
[7] = tested on: Penicillium italicum; experiment: Antimicrobial activity against Penicillium italicum by agar diffusion method; assay type: functional; method in brief: as §1
[8] = biological target: DNA topoisomerase 2-alpha (Mus musculus) (UniProt Q01320); experiment: Inhibition of topoisomerase 2 from mouse P388 cells assessed as relaxation of pBR322 DNA by agarose gel electrophoresis relative to etoposide; assay type: cell-based
Method in brief: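 Topoisomerase II purified from P388 cells. One unit relaxes 0.125 µg supercoiled pBR322 DNA, incubated with or without inhibitor at 30 °C for 1 h in 50 mM Tris-HCl pH 8.0, 100 mM KCl, 10 mM MgCl2, 0.5 mM DTT, 1 mM ATP and 30 µg/ml BSA. Products run on 0.7% agarose in TBE, stained with ethidium bromide and imaged under UV.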

[9] = tested on: Penicillium italicum; experiment: Antimicrobial activity against Penicillium italicum at 2.5 ug/mL by agar diffusion method; assay type: functional; settings: read-out: IZ
[10] = tested on: Staphylococcus aureus; experiment: Antimicrobial activity against Staphylococcus aureus at 5 ug/mL by agar diffusion method; assay type: functional; settings: read-out: IZ
[11] = tested on: Candida albicans; experiment: Antimicrobial activity against Candida albicans at 2.5 ug/mL by agar diffusion method; assay type: functional; settings: read-out: IZ
[12] = biological target: T1, DNA topoisomerase 1 (Homo sapiens) (UniProt P11387); experiment: Inhibition of topoisomerase 1 relative to etoposide
T1 sequence (whole entry): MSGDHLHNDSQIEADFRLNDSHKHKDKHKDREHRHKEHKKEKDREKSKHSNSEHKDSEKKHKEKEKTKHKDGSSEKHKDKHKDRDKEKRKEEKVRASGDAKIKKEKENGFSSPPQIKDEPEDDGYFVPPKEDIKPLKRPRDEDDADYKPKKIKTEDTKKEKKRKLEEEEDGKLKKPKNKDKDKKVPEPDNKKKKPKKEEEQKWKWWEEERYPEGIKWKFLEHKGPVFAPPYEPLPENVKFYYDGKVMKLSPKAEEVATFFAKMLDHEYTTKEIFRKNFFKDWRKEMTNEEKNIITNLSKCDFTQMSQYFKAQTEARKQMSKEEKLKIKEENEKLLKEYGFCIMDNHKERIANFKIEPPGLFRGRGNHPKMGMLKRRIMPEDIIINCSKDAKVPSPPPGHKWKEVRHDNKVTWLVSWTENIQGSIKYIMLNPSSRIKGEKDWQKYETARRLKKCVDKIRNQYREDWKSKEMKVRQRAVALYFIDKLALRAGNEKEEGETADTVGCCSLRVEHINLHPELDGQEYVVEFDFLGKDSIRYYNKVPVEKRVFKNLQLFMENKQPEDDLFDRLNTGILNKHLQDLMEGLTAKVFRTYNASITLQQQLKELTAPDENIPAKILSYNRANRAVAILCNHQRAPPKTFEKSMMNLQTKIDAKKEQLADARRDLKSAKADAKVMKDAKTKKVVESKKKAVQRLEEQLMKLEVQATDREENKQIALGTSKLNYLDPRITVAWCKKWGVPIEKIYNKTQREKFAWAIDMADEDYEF

[13] = tested on: Penicillium italicum; experiment: Antimicrobial activity against Penicillium italicum at 5 ug/mL by agar diffusion method; assay type: functional; settings: read-out: IZ
[14] = tested on: Radical scavenging activity; experiment: Antioxidant activity assessed as DPPH free radical scavenging activity by measuring reduction in DPPH absorbance by ELISA relative to untreated control; assay type: functional; parameters: concentration or dose not given beside the values
Method in brief: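 Test compounds dissolved in DMSO, ascorbic acid standard in water, both serially diluted. 10 µl sample added to 90 µl of 100 µM DPPH in methanol and kept in the dark at 37 °C for 30 min. Absorbance read at 515 nm. Blank is DMSO plus DPPH. % reduction = (A_B − A_A)/A_B × 100. Run in triplicate.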

[15] = tested on: Aspergillus fumigatus; experiment: Antimicrobial activity against Aspergillus fumigatus at 2.5 ug/mL by agar diffusion method; assay type: functional; settings: read-out: IZ
[16] = tested on: Staphylococcus aureus; experiment: Antimicrobial activity against Staphylococcus aureus by agar diffusion method; assay type: functional; method in brief: as §1
[17] = Antioxidant activity assessed as inhibition of peroxynitrite-mediated 3-nitrotyrosine formation by HPLC; assay type: functional
Method in brief: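 Tyrosine and peroxynitrite, each 100 µM, reacted with compound at 0–300 µM in 100 mM phosphate buffer pH 7.4 at 37 °C for 15 min. Peroxynitrite made from acidified H2O2 plus KNO2, quenched with NaOH, and kept on ice no longer than 30 min before use.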

[18] = tested on: Bacillus subtilis; experiment: Antimicrobial activity against Bacillus subtilis at 2.5 ug/mL by agar diffusion method; assay type: functional; settings: read-out: IZ
[19] = tested on: Pseudomonas aeruginosa; experiment: Antimicrobial activity against Pseudomonas aeruginosa at 2.5 ug/mL by agar diffusion method; assay type: functional; settings: read-out: IZ
[20] = tested on: Escherichia coli; experiment: Antimicrobial activity against Escherichia coli at 5 ug/mL by agar diffusion method; assay type: functional; settings: read-out: IZ
[21] = tested on: Aspergillus fumigatus; experiment: Antimicrobial activity against Aspergillus fumigatus at 5 ug/mL by agar diffusion method; assay type: functional; settings: read-out: IZ
[22] = tested on: Bacillus subtilis; experiment: Antimicrobial activity against Bacillus subtilis at 5 ug/mL by agar diffusion method; assay type: functional; settings: read-out: IZ
[23] = tested on: Aspergillus fumigatus; experiment: Antimicrobial activity against Aspergillus fumigatus at 1.25 ug/mL by agar diffusion method; assay type: functional; settings: read-out: IZ
[24] = tested on: Aspergillus fumigatus; experiment: Antimicrobial activity against Aspergillus fumigatus by agar diffusion method; assay type: functional; method in brief: as §1
[25] = tested on: Syncephalastrum racemosum; experiment: Antimicrobial activity against Syncephalastrum racemosum at 5 ug/mL by agar diffusion method; assay type: functional; settings: read-out: IZ
[26] = tested on: Candida albicans; experiment: Antimicrobial activity against Candida albicans at 5 ug/mL by agar diffusion method; assay type: functional; settings: read-out: IZ
[27] = tested on: Escherichia coli; experiment: Antimicrobial activity against Escherichia coli at 2.5 ug/mL by agar diffusion method; assay type: functional; settings: read-out: IZ
[28] = tested on: Candida albicans; experiment: Antimicrobial activity against Candida albicans by agar diffusion method; assay type: functional; method in brief: as §1
[29] = tested on: Pseudomonas aeruginosa; experiment: Antimicrobial activity against Pseudomonas aeruginosa at 5 ug/mL by agar diffusion method; assay type: functional; settings: read-out: IZ
[30] = tested on: MC-38; experiment: Antitumor activity against mouse Colon 38 cells implanted in iv dosed C57BL/6 mouse administered as single dose; assay type: functional, organism-based
Method in brief: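 Female C57BL/6 mice, 6 weeks old, given about 30 mg Colon 38 tumor tissue s.c. in the flank. Randomized into groups of n = 5 when tumors reached about 300 mm3 (day 1). Compound in 5% glucose given as a single iv tail-vein dose on day 1; controls received 5% glucose. Tumor volume = (length × width²)/2 and body weight tracked.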

[31] = tested on: Measles morbillivirus; experiment: Antiviral activity against Measles virus infected in intracranially dosed hamster assessed as inhibition of subacute sclerosing panencephalitis; assay type: functional
Method in brief: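 Hamsters under ether anesthesia injected intracranially, into the subarachnoid space at 2 mm depth, at 5, 10 and 20 mg/kg/day for 10 days. Four animals per group sacrificed on days 1–20. Brains homogenized in PBS and centrifuged, supernatant deproteinized with ethanol, then MIC in brain tissue determined by HPLC and bioassay.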

[32] = tested on: Syncephalastrum racemosum; experiment: Antimicrobial activity against Syncephalastrum racemosum at 2.5 ug/mL by agar diffusion method; assay type: functional; settings: read-out: IZ
[33] = tested on: Penicillium italicum; experiment: Antimicrobial activity against Penicillium italicum at 1.25 ug/mL by agar diffusion method; assay type: functional; settings: read-out: IZ
[34] = tested on: Candida albicans; experiment: Antimicrobial activity against Candida albicans at 1.25 ug/mL by agar diffusion method; assay type: functional; settings: read-out: IZ
[35] = tested on: Staphylococcus aureus; experiment: Antimicrobial activity against Staphylococcus aureus at 1.25 ug/mL by agar diffusion method; assay type: functional; settings: read-out: IZ
[36] = tested on: Bacillus subtilis; experiment: Antimicrobial activity against Bacillus subtilis at 1.25 ug/mL by agar diffusion method; assay type: functional; settings: read-out: IZ
[37] = tested on: Escherichia coli; experiment: Antimicrobial activity against Escherichia coli at 1.25 ug/mL by agar diffusion method; assay type: functional; settings: read-out: IZ

Chain of DNA topoisomerase 2-alpha (Mus musculus) (Q01320 whole entry): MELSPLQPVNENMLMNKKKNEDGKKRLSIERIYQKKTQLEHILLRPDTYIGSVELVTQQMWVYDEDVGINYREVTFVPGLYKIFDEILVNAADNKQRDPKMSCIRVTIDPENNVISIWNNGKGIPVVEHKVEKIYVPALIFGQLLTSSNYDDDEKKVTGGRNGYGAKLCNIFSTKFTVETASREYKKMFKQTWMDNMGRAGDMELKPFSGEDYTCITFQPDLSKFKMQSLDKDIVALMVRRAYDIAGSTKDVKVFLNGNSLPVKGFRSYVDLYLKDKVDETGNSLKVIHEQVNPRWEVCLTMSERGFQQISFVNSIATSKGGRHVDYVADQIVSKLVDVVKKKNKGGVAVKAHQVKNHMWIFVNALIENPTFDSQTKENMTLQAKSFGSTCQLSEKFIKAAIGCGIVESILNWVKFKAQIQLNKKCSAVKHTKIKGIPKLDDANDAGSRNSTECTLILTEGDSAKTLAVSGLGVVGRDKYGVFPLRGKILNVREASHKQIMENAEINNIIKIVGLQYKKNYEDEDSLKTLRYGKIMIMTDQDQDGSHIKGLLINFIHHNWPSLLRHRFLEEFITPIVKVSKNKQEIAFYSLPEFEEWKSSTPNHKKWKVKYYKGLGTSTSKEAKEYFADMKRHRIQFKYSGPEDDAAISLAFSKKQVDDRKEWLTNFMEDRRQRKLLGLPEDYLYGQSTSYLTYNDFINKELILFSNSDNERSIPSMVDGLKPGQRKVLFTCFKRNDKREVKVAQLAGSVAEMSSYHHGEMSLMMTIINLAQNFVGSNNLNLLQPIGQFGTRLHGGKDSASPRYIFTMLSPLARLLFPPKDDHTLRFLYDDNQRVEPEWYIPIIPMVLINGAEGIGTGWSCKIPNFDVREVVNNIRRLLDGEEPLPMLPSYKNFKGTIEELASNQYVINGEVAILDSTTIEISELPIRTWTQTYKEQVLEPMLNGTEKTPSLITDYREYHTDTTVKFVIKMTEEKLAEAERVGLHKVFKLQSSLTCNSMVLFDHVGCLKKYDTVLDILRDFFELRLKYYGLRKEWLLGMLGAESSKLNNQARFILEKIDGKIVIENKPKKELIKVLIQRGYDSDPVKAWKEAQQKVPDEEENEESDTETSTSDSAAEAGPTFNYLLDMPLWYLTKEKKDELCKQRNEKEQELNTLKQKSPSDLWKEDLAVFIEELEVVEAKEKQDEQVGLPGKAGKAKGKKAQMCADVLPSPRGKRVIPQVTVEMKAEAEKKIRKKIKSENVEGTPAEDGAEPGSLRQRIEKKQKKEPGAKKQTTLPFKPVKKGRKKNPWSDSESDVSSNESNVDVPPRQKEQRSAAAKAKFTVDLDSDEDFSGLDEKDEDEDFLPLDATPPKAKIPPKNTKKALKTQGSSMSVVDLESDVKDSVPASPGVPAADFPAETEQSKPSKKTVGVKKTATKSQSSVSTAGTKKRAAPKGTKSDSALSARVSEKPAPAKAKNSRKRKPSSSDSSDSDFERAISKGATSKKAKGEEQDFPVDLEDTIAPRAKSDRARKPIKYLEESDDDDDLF

MIC [1] [µg/mL] | MIC [2] [µg/mL] | MIC [5] [µg/mL] | Ratio [8] | Ratio [12] | MIC [16] [µg/mL] | IC50 [17] [µM] | SMILES | zone of inhibition at 2.5 µg/mL [3] [mm] | zone of inhibition at 1.25 µg/mL [4] [mm] | zone of inhibition at 1.25 µg/mL [6] [mm] | zone of inhibition at 2.5 µg/mL [9] [mm] | zone of inhibition at 5 µg/mL [10] [mm] | zone of inhibition at 2.5 µg/mL [11] [mm] | zone of inhibition at 5 µg/mL [13] [mm] | Activity [14] [%] | zone of inhibition at 2.5 µg/mL [15] [mm] | zone of inhibition at 2.5 µg/mL [18] [mm] | zone of inhibition at 2.5 µg/mL [19] [mm] | zone of inhibition at 5 µg/mL [20] [mm] | zone of inhibition at 5 µg/mL [21] [mm] | also measured
0.313 (≈ 1.02 µM) | 1.09 (≈ 3.56 µM) | 0.313 (≈ 1.02 µM) | 4.33 | 4.3 | 0.625 (≈ 2.04 µM) | 56.1 | CC(=O)c1ccc(N/N=C2\CCCc3ccccc3C2=O)cc1 | 8 | 6 | 0 | 6 | 15 | 7 | 17 | 81 | 11 | 10 | 0 | 12 | 20 | MIC [7]: 1.25 µg/mL (≈ 4.08 µM); zone of inhibition at 5 µg/mL [22]: 16 mm; zone of inhibition at 1.25 µg/mL [23]: 6 mm; MIC [24]: 0.625 µg/mL (≈ 2.04 µM); zone of inhibition at 5 µg/mL [25]: 16 mm; zone of inhibition at 5 µg/mL [26]: 10 mm; zone of inhibition at 2.5 µg/mL [27]: 0 mm; MIC [28]: 1.25 µg/mL (≈ 4.08 µM); zone of inhibition at 5 µg/mL [29]: 0 mm; Activity [30]: Active; MIC [31]: 6.12 µg/mL (≈ 20 µM); zone of inhibition at 2.5 µg/mL [32]: 9 mm; zone of inhibition at 1.25 µg/mL [33]: 4 mm; zone of inhibition at 1.25 µg/mL [34]: 3 mm; zone of inhibition at 1.25 µg/mL [35]: 5 mm; zone of inhibition at 1.25 µg/mL [36]: 7 mm; zone of inhibition at 1.25 µg/mL [37]: 0 mm
0.625 (≈ 2.25 µM) | 1.14 (≈ 4.1 µM) | 0.625 (≈ 2.25 µM) | 4.27 | 4.2 | 0.625 (≈ 2.25 µM) | 56.3 | Cc1ccc(N/N=C2\CCCc3ccccc3C2=O)cc1 | 8 | 7 | 0 | 0 | 12 | 6 | 0 | 80.1 | 13 | 6 | 0 | 7 | 22 | zone of inhibition at 5 µg/mL [22]: 16 mm; zone of inhibition at 1.25 µg/mL [23]: 9 mm; MIC [24]: 0.313 µg/mL (≈ 1.12 µM); zone of inhibition at 5 µg/mL [25]: 18 mm; zone of inhibition at 5 µg/mL [26]: 14 mm; zone of inhibition at 2.5 µg/mL [27]: 0 mm; MIC [28]: 1.25 µg/mL (≈ 4.49 µM); zone of inhibition at 5 µg/mL [29]: 0 mm; Activity [30]: Active; MIC [31]: 7.06 µg/mL (≈ 25.4 µM); zone of inhibition at 2.5 µg/mL [32]: 12 mm; zone of inhibition at 1.25 µg/mL [33]: 0 mm; zone of inhibition at 1.25 µg/mL [34]: 2 mm; zone of inhibition at 1.25 µg/mL [35]: 5 mm; zone of inhibition at 1.25 µg/mL [36]: 4 mm; zone of inhibition at 1.25 µg/mL [37]: 0 mm
